The test system of data set [1] is Lipid bilayer. The data set can be described thus: Binding affinity to cardiolipin-rich POPC/POPE by fluorescence based analysis. The method, boiled down:
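NBD-labelled peptide monomer at 1 μM in PBS, mixed with liposomes of POPC/POPE (2:1) containing 10% CL, with CL-free POPC/POPE liposomes for comparison. Association was followed by NBD fluorescence (ex 467/em 536 nm), n = 3. For dissociation, liposomes were at 100 μM and unlabelled acetylated peptide was added stepwise up to 40 μM, with a 10 min dark incubation before each read.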

Data set [2] concerns Lipid bilayer. The data set is described as follows: Binding affinity to DLCL-rich POPC/POPE by fluorescence based analysis.
Data set [3] can be described thus: Drug localization in mitochondria of human HeLa cells at EC50 incubated for 3 hrs by fluorescence based assay. In kind it is ADME.

Active and inactive are the calls of the source. The rule behind the calls is not given here. Where a SMILES comes first, the peptide text is derived from it. Bridges are numbered along the chain shown (N, C = ends). Roman numbers before positions name the chains, in order. [ ]: non-standard residue; d: D form. The star is where a group is joined. 5TAMRA = CN(C)c1ccc2c(c1)Oc1cc(N(C)C)ccc1C21OC(=O)c2cc(C(=O)*)ccc21; Cha = N[C@@H](CC1CCCCC1)C(=O)O

`CC(=O)N[C@@H](CC1CCCCC1)C(=O)N[C@@H](CS)C(=O)N[C@@H](CCCNC(=N)N)C(=O)N[C@@H](CC(C)C)C(=O)N[C@@H](CC1CCCCC1)C(=O)N[C@@H](CCCNC(=N)N)C(=O)N[C@@H](CCCNC(=N)N)C(=O)N[C@@H](CC1CCCCC1)C(=O)N[C@@H](CS)C(=O)N[C@@H](CCCNC(=N)N)C(N)=O` (Ac-[Cha]CRL[Cha]RR[Cha]CR-NH2): the outcome in data set [1] and in data set [2] was Active. In data set [3], `CC(=O)N[C@@H](CC1CCCCC1)C(=O)N[C@H]1CSSC[C@@H](C(=O)N[C@@H](CCCNC(=N)N)C(N)=O)NC(=O)[C@H](CC2CCCCC2)NC(=O)[C@H](CCCNC(=N)N)NC(=O)[C@H](CCCNC(=N)N)NC(=O)[C@H](CC(C)C)NC(=O)[C@H](CC2CCCCC2)NC(=O)[C@H](CCCNC(=N)N)NC(=O)[C@@H](NC(=O)[C@H](CC2CCCCC2)NC(=O)c2ccc3c(c2)C(=O)OC32c3ccc(N(C)C)cc3Oc3cc(N(C)C)ccc32)CSSC[C@@H](C(=O)N[C@@H](CCCNC(=N)N)C(N)=O)NC(=O)[C@H](CC2CCCCC2)NC(=O)[C@H](CCCNC(=N)N)NC(=O)[C@H](CCCNC(=N)N)NC(=O)[C@H](CC(C)C)NC(=O)[C@H](CC2CCCCC2)NC(=O)[C@H](CCCNC(=N)N)NC1=O` (I: Ac-[Cha]CR[Cha]LRR[Cha]CR-NH2 / II: 5TAMRA-[Cha]CR[Cha]LRR[Cha]CR-NH2; disulfide I:2-II:9, I:9-II:2) returned a Drug uptake of 53%. In the case of `CC(=O)N[C@@H](CC1CCCCC1)C(=O)N[C@H]1CSSC[C@@H](C(=O)N[C@@H](CCCNC(=N)N)C(N)=O)NC(=O)[C@H](CC(C)C)NC(=O)[C@H](CCCNC(=N)N)NC(=O)[C@H](CCCNC(=N)N)NC(=O)[C@H](CC2CCCCC2)NC(=O)[C@H](CC2CCCCC2)NC(=O)[C@H](CCCNC(=N)N)NC(=O)[C@@H](NC(=O)[C@H](CC2CCCCC2)NC(=O)c2ccc3c(c2)C(=O)OC32c3ccc(N(C)C)cc3Oc3cc(N(C)C)ccc32)CSSC[C@@H](C(=O)N[C@@H](CCCNC(=N)N)C(N)=O)NC(=O)[C@H](CC(C)C)NC(=O)[C@H](CCCNC(=N)N)NC(=O)[C@H](CCCNC(=N)N)NC(=O)[C@H](CC2CCCCC2)NC(=O)[C@H](CC2CCCCC2)NC(=O)[C@H](CCCNC(=N)N)NC1=O` (I: Ac-[Cha]CR[Cha][Cha]RRLCR-NH2 / II: 5TAMRA-[Cha]CR[Cha][Cha]RRLCR-NH2; disulfide I:2-II:9, I:9-II:2), the Drug uptake in data set [3] was determined as 53%. The same measure, in the same setting: the figure for `CC(=O)N[C@@H](CC1CCCCC1)C(=O)N[C@H]1CSSC[C@@H](C(=O)N[C@@H](CCCNC(=N)N)C(N)=O)NC(=O)[C@H](CC2CCCCC2)NC(=O)[C@H](CCCNC(=N)N)NC(=O)[C@H](CCCNC(=N)N)NC(=O)[C@H](CC2CCCCC2)NC(=O)[C@H](CC2CCCCC2)NC(=O)[C@H](CCCNC(=N)N)NC(=O)[C@@H](NC(=O)[C@H](CC2CCCCC2)NC(=O)c2ccc3c(c2)C(=O)OC32c3ccc(N(C)C)cc3Oc3cc(N(C)C)ccc32)CSSC[C@@H](C(=O)N[C@@H](CCCNC(=N)N)C(N)=O)NC(=O)[C@H](CC2CCCCC2)NC(=O)[C@H](CCCNC(=N)N)NC(=O)[C@H](CCCNC(=N)N)NC(=O)[C@H](CC2CCCCC2)NC(=O)[C@H](CC2CCCCC2)NC(=O)[C@H](CCCNC(=N)N)NC1=O` (I: Ac-[Cha]CR[Cha][Cha]RR[Cha]CR-NH2 / II: 5TAMRA-[Cha]CR[Cha][Cha]RR[Cha]CR-NH2; disulfide I:2-II:9, I:9-II:2) is 53%.

The values are drawn from ChEMBL document CHEMBL5634162, “Cyclohexylalanine-Containing α-Helical Amphipathic Peptide Targets Cardiolipin, Rescuing Mitochondrial Dysfunction in Kidney Injury” (J Med Chem, 2024).
